Source: PubChem BioAssay (several laboratories)
CHT inh – inhibitors of human choline transporter CHT. AID 488975, 2010. 310,000 tested, 0.86% active. B-score at 10 µM. CHT-expressing cells, membrane potential dye, choline response; stronger effect = lower value;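 active = B-score over 3 SD under the library average, and starting fluorescence ratio not unusually high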;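 note: choline stimulus applied at its EC90 after an EC20 pre-addition; B-score computed on integrated fluorescence ratio after choline addition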
Target sequence (Q9GZV3 whole entry, looked up): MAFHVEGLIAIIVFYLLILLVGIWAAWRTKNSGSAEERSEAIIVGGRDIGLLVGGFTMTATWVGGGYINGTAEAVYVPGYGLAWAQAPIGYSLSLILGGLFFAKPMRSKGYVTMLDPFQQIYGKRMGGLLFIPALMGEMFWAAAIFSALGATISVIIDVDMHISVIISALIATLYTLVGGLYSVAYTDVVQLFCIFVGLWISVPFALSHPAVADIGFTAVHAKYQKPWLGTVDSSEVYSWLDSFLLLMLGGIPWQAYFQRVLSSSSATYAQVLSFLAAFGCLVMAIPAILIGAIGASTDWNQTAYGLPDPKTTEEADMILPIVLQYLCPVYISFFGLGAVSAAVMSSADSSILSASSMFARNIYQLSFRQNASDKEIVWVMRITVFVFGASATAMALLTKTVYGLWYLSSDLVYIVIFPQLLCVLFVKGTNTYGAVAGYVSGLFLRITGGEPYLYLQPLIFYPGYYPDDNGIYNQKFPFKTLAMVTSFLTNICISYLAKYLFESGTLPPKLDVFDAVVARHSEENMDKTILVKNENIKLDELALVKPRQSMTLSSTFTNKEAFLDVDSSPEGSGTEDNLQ
CHT allo act – CHT positive allosteric modulators, primary screen, cell-based, membrane potential dye, choline EC20. CHT-expressing cells; stronger effect = higher value; LV-AA mutant CHT in HEK293 cells. 310,000 tested, 0.49% active. B-score at 10 µM. AID 488977, 2010;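 active = initial fluorescence not abnormally high and integrated response B-score, plate-corrected, over 3 SD above library mean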
KCC2 mod – KCC2 cotransporter modulators, thallium flux, primary screen, cell-based, HEK293 KCC2, FluoZin-2 fluorescence, MLSMR; AID 1456, 2008; B-score of Tl+ flux slope (higher = more flux/activation; lower = inhibition) at 10 µM; KCC2 cells, thallium flux FluoZin-2 fluorescence; 190,000 tested, 2.2% active; Solute carrier family 12 member 5 (Homo sapiens), Q9H2X9;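 active = thallium flux slope and its plate-corrected score both differing from the plate sample mean at a set confidence after two filtering rounds, in either direction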;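 note: slope of fluorescence scaled to starting intensity during 10 to 20 s after thallium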
Rad51 HR inh – human RAD51 strand exchange inhibitors, primary screen, biochemical, fluorescence | 200,000 tested, 0.085% active | inhibition, % at 10 µM | hRad51 DNA strand exchange, fluorescence dequenching | AID 1385, 2008;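 active = inhibition above 40% at the single screening dose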
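System: human Rad51 nucleoprotein filaments preassembled on unlabelled ssDNA. Reagent: labelled 47-mer dsDNA for strand exchange. Schedule: 30-min compound preincubation and 15-min exchange, both room temperature. Measured by: FRET fluorescence dequenching, excitation 485 nm, emission 520 nm. Read-out: Fluorescence-based percent inhibition, control- and blank-normalised. Benchmarks: plate controls and plate blanks.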
CHT block conf – CHT inhibitors, confirmation, cell-based, membrane potential dye, duplicate | shares compounds with CHT inh | CHT-expressing cells, choline membrane potential dye; LV-to-AA substituted CHT, HEK293 cells | CHT activity remaining % of control (stronger effect = lower value), % at 10 µM | 2,400 tested, 70% active;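 active = choline transporter activity left, mean of duplicates at 10 µM, below buffer-only control mean minus 3 SD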;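 note: depolarization triggered by choline at its EC90 following an EC20 pre-addition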
HEK293 CHT ctr – membrane potential effects in parental HEK293, counter-screen for CHT inhibitor project, cell-based, membrane potential dye; shares compounds with CHT inh; membrane potential ratio readout (active if shifted either direction beyond buffer ±3SD; no single direction) at 10 µM; AID 493222, 2011; 2,400 tested, 4% active; choline response; active = decrease or increase beyond buffer ±3SD;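 note: parental cells lack the transporter so any hit is non-specific; ratio is peak minus trough fluorescence over baseline after EC90 choline challenge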
A number is an active result; - = inactive; . = no result shown. Shown are actives, neighbours in structure and some others; about 2.6% of the full set was active somewhere.

SMILES	CHT inh	CHT allo act	KCC2 mod	Rad51 HR inh	CHT block conf	HEK293 CHT ctr
O=S(=O)(/C=C/c1ccccc1)N1CCN(c2nc(-c3cccnc3)nc3ccccc23)CC1	-	-	-	-	.	.
Cc1cc(NC(=O)CN(C)S(=O)(=O)c2cccc(Cl)c2)no1	-	-	-	-	.	.
O=C(Nc1ccc(S(=O)(=O)N2CCOCC2)cc1)c1ccc(Cl)cc1Cl	-6.4	-	.	.	43%	-
CC(C)c1nnc(NC(=O)c2nc(S(=O)(=O)Cc3ccc(F)cc3)ncc2Cl)s1	-6.16	-	.	.	19.4%	-
COCCNC(=O)C(c1ccc(F)cc1)N(C(=O)CCC(=O)Nc1ccccn1)c1cccc(C)c1 (stereo unspecified)	-	-	.	.	.	.
Cc1n[nH]c(C)c1Sc1ccccc1N=Cc1cc(Cl)cc([N+](=O)[O-])c1O	-7.9	-	-	-	36%	-
CC(C)Sc1nc2c(c(=O)[nH]1)C(c1cccs1)C1=C(CC(C)(C)CC1=O)N2 (stereo unspecified)	-5.8	-	-	-	-	-
CCC1CCCCN1S(=O)(=O)c1ccc(NC(=O)c2nc(S(C)(=O)=O)ncc2Cl)cc1 (stereo unspecified)	-6.44	-	.	.	12.0%	-
NS(=O)(=O)c1ccc(NC(=S)Nc2cc(Cl)c(Cl)cc2Cl)cc1	-	-	-	-	.	.
CCc1nnc(NC(=O)c2nc(S(=O)(=O)Cc3ccccc3)ncc2Cl)s1	-	-	.	.	.	.
CC(=O)N1CCN(C(=O)c2cccc(S(=O)(=O)NCc3ccccc3)c2)CC1	-	-	.	.	.	.
Cc1nnc(SCCn2c(N3CCCCCC3)nc3c2c(=O)[nH]c(=O)n3C)s1	-	-	-	-	.	.
COc1ccccc1C(=O)NNC(=S)NC(=O)c1sc2ccccc2c1Cl	-6.63	-	19.7	-	57.3%	-
O=C(Nc1cc([N+](=O)[O-])ccc1O)c1cccc([N+](=O)[O-])c1	-5.4	-	.	.	10%	-
COc1ccc(/C=C\C(=O)NCC(=O)N/N=C/c2ccc(O)cc2O)cc1	-5.47	-	-	.	-	-
Cc1ccc(SC(CC(=O)c2ccc(F)cc2)C(=O)O)cc1 (stereo unspecified)	-	-	.	.	.	.
Cc1ccc(S(=O)(=O)/N=C2/NC(=O)/C(=C/c3cc([N+](=O)[O-])ccc3O)S2)cc1	-	-	.	.	.	.
Cc1ccc(OC(C)C(=O)Nc2ccc3c(c2)n(C)c(=O)n3C)c(C)c1 (stereo unspecified)	-	-	.	.	.	.
CC(C)N1CCN(Cc2ccsc2)CC1CCO (stereo unspecified)	-	-	-	-	.	.
CC1CCC(NC(=O)CCn2ccc3cc(S(=O)(=O)N4CCCC4)ccc32)CC1 (stereo unspecified)	-6.3	-	.	.	39%	-
CCC(=O)Nc1nc(-c2cc([N+](=O)[O-])cs2)cs1	-	-	-	-	.	.
COCCn1c(N)c(C(=O)NS(=O)(=O)c2ccc(C)cc2)c(=O)[nH]c1=O	-	-	-	-	.	.
O=C(CCCSc1nnc(-c2cccs2)n1CC1CCCO1)c1ccccc1 (stereo unspecified)	-5.5	-	-	-	-	-8.6
CC1CCCCN1C(=O)COC(=O)CNC(=O)c1ccc(Cl)cc1Cl (stereo unspecified)	-	-	.	.	.	.
O=S(=O)(NC1CCCCC1N1CCCCC1)c1ccccc1 (stereo unspecified)	-	-	.	.	.	.
SMILES	CHT inh	CHT allo act	KCC2 mod	Rad51 HR inh	CHT block conf	HEK293 CHT ctr
COc1ccc(S(=O)(=O)N/N=C(/C)c2ccncc2)c(OC)c1	-	-	.	.	.	.
CCOc1cnc(-c2c(-c3c(F)cccc3Cl)noc2C)o1	-	-	-	-	.	.
CCC1Oc2ccccc2N(CC(=O)NCCCN2CCN(c3ccc(OC)cc3)CC2)C1=O (stereo unspecified)	-	-	.	.	.	.
Cc1noc(C)c1C(=O)Nc1sc(C)c(-c2ccccc2)c1C#N	-5.16	-	-	-	70.6%	-
CCCCOC(=O)n1c(SCC(=O)N(CC)CC)nc2ccccc21	-5.2	-	-	-	-	-
CCc1c(O)nc(SCc2ccccc2)n(C(C)CC)c1=O (stereo unspecified)	-5.2	-	-	.	-	-
O=C(COC(=O)Cc1ccsc1)NCc1ccccc1	-	-	-	-	.	.
CC(C)(C)n1cn[nH]c1=S	-	-	-	.	.	.
CCOC(=O)CC1=C(C(=O)OCC)C(c2cccs2)C(C#N)=C(N)O1 (stereo unspecified)	-5.3	-	.	-	-	-
Cn1nc(-c2ccccc2)c2nc3ccccc3nc21	-6.29	-	.	-	-	-9.91
COc1ccc(C[C@@H]2CN3C(=NC[C@@H]3Cc3ccc(O)cc3)N2C[C@H](C)NC(=O)CCC2CCCCC2)cc1	-	-	-	-	.	.
O=C(Cn1ncc2c3ccccc3n(Cc3ccccc3F)c2c1=O)NCCN1CCOCC1	-9.9	-	.	.	28%	-
CCOC(=O)C1=C(C)N=c2s/c(=C/c3cccc([N+](=O)[O-])c3O)c(=O)n2C1c1cc(OC)c(OC)c(OC)c1 (stereo unspecified)	-9.8	-	.	.	28%	-
O=C(CSc1nnc(CNC(=O)c2ccccc2F)o1)Nc1cccc(C(F)(F)F)c1	-	-	.	.	.	.
CN1CCN(c2ccc(NC(=O)c3ccc(Cl)cc3Cl)cc2)CC1	-6.4	-	.	.	41%	-
CC(C)c1ccc2[nH]c(O)c(N=NC(=S)NCCc3ccccc3)c2c1	-	-	-	-	.	.
O=C(CSc1nnc(Cc2ccsc2)o1)c1ccccc1	-5.2	-	-	.	70%	-
COc1ccc(C)cc1S(=O)(=O)N(CC(=O)N1CCCC1)c1ccc(C)cc1	-	-	.	.	.	.
Cc1cccc(Nc2nnc(-c3ccc(C(=O)N4C[C@H]5C[C@H](C4)c4cccc(=O)n4C5)cc3)c3ccccc23)c1	-	-	-	-	.	.
COc1cccc(C(=O)NN/C(C)=C/C(=O)C(F)(F)C(F)(F)C(F)(F)F)c1	-8.4	-	-	.	67%	-
c1ccc(Nc2nc(-c3ccccn3)cs2)cc1	-	-	-	-	.	.
CCOC(=O)c1[nH]c(CN2CCN(c3ccc(OC)cc3)CC2)c(C(=O)OCC)c1C	-	-	.	.	.	.
CC(C)(C)c1ccc(C(=O)CC(Sc2ccc(Cl)cc2)C(=O)O)cc1 (stereo unspecified)	-8.43	-	-	-	6.4%	-
Cc1c(Cc2ccccc2)c(=O)oc2cc(O)ccc12	-6.5	-	-	-	-	-
CCC(C)(C)NC(=O)CN(C(=O)CCC(=O)Nc1ccccn1)c1ccc2c(c1)OCO2	-	-	.	.	.	.
Cc1ccccc1/C=C/C(=O)NCC(=O)N1CCC(N(C)C2CCCCC2C)CC1 (stereo unspecified)	-12.7	-	-	.	21.2%	-
Cc1cc(C)n(C2CC(=O)N(c3ccc(C)c(Cl)c3)C2=O)n1 (stereo unspecified)	-	-	-	-	.	.
CCOc1ccccc1N(CC(=O)NC1CCCCC1)C(=O)CCC(=O)Nc1cc(C)ccn1	-	-	.	.	.	.
O=C(c1cc(-c2ccccc2)nn1-c1ccccc1)N1CCN(S(=O)(=O)c2c(F)cccc2F)CC1	-	-	.	.	.	.
O=C(N/N=C/c1cccs1)c1n[nH]c2c1CCCC2	-6.02	-	-	-	-	-
